Measured values from ChEMBL document CHEMBL1155775, “Pharmacokinetics of the antiviral agent beta-D-2'-deoxy-2'-fluoro-2'-C-methylcytidine in rhesus monkeys” (Antimicrob Agents Chemother, 2007).

How the values were obtained:
[1] = Metabolic stability in human whole blood assessed as 2'-deoxy-2'-fluoro-2'-C-methyluridine level at 1000 dpm/pmol after 24 hrs at 37 degC; format: ADME, tissue-based
Procedure, shortened: (§1)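 3H-labeled nucleoside (10 μM, 1,000 dpm/pmol) incubated in human or monkey whole blood at 37°C for 0–48 h. Aliquots centrifuged, supernatant extracted with acetonitrile, dried, redissolved in water and run on ion-pairing reverse-phase C18 HPLC (ammonium acetate/tetrabutylammonium phosphate pH 7.0, methanol) to measure parent and deaminated product. Each time point in replicate.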

[2] = Metabolic stability in rhesus monkey whole blood assessed as 2'-deoxy-2'-fluoro-2'-C-methyluridine level at 1000 dpm/pmol after 24 hrs at 37 degC; format: ADME, tissue-based, Macaca mulatta; procedure, shortened: as §1
Hepatitis C virus = test: Antiviral activity against HCV in human Huh7 cells by replicon based assay; format: functional, Hepacivirus hominis; conditions: Huh-7
HepG2 = test: Cytotoxicity against human HepG2 cells; format: cell-based
[3] = Terminal half life in rhesus monkey at 33.3 mg/kg, po administered as single dose; format: ADME, organism-based, Macaca mulatta; parameters: dose 33.3 mg/kg, route oral; conditions: in vivo, read-out: beta t1/2 (converted)
Procedure, shortened: (§2)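 Three rhesus monkeys; single 33.3 mg/kg oral dose by gastric intubation in water, then after ≥4-week washout i.v. bolus via femoral vein in sterile normal saline; anesthetized (ketamine plus Telazol i.m.) for 4 h. Femoral venous blood at 0–24 h; serum by HPLC-UV 270 nm, 3TC internal standard. Noncompartmental analysis per animal and pooled; AUC by trapezoid extrapolated to infinity; F = AUCoral/AUCi.v.; MAT = MRToral − MRTi.v.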

[4] = Terminal half life in rhesus monkey at 33.3 mg/kg, iv administered as single dose; format: ADME, organism-based, Macaca mulatta; parameters: dose 33.3 mg/kg, route intravenous; conditions: in vivo, read-out: beta t1/2 (converted); procedure, shortened: as §2
[5] = Tmax in rhesus monkey at 33.3 mg/kg, iv administered as single dose; format: ADME, organism-based, Macaca mulatta; parameters: dose 33.3 mg/kg, route intravenous; conditions: in vivo
Procedure, shortened: (§3)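 Three rhesus monkeys, anesthetised with ketamine plus tiletamine/zolazepam, received a single 33.3 mg/kg bolus in sterile normal saline via the femoral vein. Serum was acetonitrile-extracted with 3TC as internal standard and assayed by reverse-phase HPLC-UV at 270 nm. Peak concentration and its time were taken as observed; noncompartmental analysis.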

[6] = Cmax in rhesus monkey at 33.3 mg/kg, iv administered as single dose; format: ADME, organism-based, Macaca mulatta; parameters: dose 33.3 mg/kg, route intravenous; conditions: in vivo; procedure, shortened: as §3
[7] = AUC in rhesus monkey at 33.3 mg/kg, iv administered as single dose; format: ADME, organism-based, Macaca mulatta; parameters: dose 33.3 mg/kg, route intravenous; conditions: plasma; procedure, shortened: as §2
[8] = AUC in rhesus monkey at 33.3 mg/kg, po administered as single dose; format: ADME, organism-based, Macaca mulatta; parameters: dose 33.3 mg/kg, route oral; conditions: plasma; procedure, shortened: as §2
Rhesus monkey [9] = test: Apparent volume of distribution with respect to bioavailability in rhesus monkey at 33.3 mg/kg, iv administered as single dose; format: ADME, organism-based, Macaca mulatta; conditions: in vivo; procedure, shortened: as §2
[10] = Apparent volume of distribution with respect to bioavailability in rhesus monkey at 33.3 mg/kg, po administered as single dose; format: ADME, organism-based, Macaca mulatta; conditions: in vivo, read-out: Vc/F; procedure, shortened: as §2
[11] = Metabolic stability in human whole blood at 1000 dpm/pmol after 0.5 hrs at 37 degC; format: ADME, tissue-based; conditions: read-out: Stability; procedure, shortened: as §1
[12] = Metabolic stability in human whole blood at 1000 dpm/pmol after 1 hr at 37 degC; format: ADME, tissue-based; conditions: read-out: Stability; procedure, shortened: as §1
[13] = Metabolic stability in human whole blood at 1000 dpm/pmol after 2 hrs at 37 degC; format: ADME, tissue-based; conditions: read-out: Stability; procedure, shortened: as §1
[14] = Metabolic stability in human whole blood at 1000 dpm/pmol after 4 hrs at 37 degC; format: ADME, tissue-based; conditions: read-out: Stability; procedure, shortened: as §1
[15] = Metabolic stability in human whole blood at 1000 dpm/pmol after 8 hrs at 37 degC; format: ADME, tissue-based; conditions: read-out: Stability; procedure, shortened: as §1
[16] = Metabolic stability in human whole blood at 1000 dpm/pmol after 10 hrs at 37 degC; format: ADME, tissue-based; conditions: read-out: Stability; procedure, shortened: as §1
[17] = Metabolic stability in human whole blood at 1000 dpm/pmol after 24 hrs at 37 degC; format: ADME, tissue-based; conditions: read-out: Stability; procedure, shortened: as §1
[18] = Metabolic stability in human whole blood at 1000 dpm/pmol after 48 hrs at 37 degC; format: ADME, tissue-based; conditions: read-out: Stability; procedure, shortened: as §1
[19] = Metabolic stability in rhesus monkey whole blood at 1000 dpm/pmol after 0.25 hrs at 37 degC; format: ADME, tissue-based, Macaca mulatta; conditions: read-out: Stability; procedure, shortened: as §1
[20] = Metabolic stability in rhesus monkey whole blood at 1000 dpm/pmol after 0.5 hrs at 37 degC; format: ADME, tissue-based, Macaca mulatta; conditions: read-out: Stability; procedure, shortened: as §1
[21] = Metabolic stability in rhesus monkey whole blood at 1000 dpm/pmol after 1 hr at 37 degC; format: ADME, tissue-based, Macaca mulatta; conditions: read-out: Stability; procedure, shortened: as §1
[22] = Metabolic stability in rhesus monkey whole blood at 1000 dpm/pmol after 2 hrs at 37 degC; format: ADME, tissue-based, Macaca mulatta; conditions: read-out: Stability; procedure, shortened: as §1
[23] = Metabolic stability in rhesus monkey whole blood at 1000 dpm/pmol after 4 hrs at 37 degC; format: ADME, tissue-based, Macaca mulatta; conditions: read-out: Stability; procedure, shortened: as §1
[24] = Metabolic stability in rhesus monkey whole blood at 1000 dpm/pmol after 8 hrs at 37 degC; format: ADME, tissue-based, Macaca mulatta; conditions: read-out: Stability; procedure, shortened: as §1
[25] = Metabolic stability in rhesus monkey whole blood at 1000 dpm/pmol after 10 hrs at 37 degC; format: ADME, tissue-based, Macaca mulatta; conditions: read-out: Stability; procedure, shortened: as §1
[26] = Metabolic stability in rhesus monkey whole blood at 1000 dpm/pmol after 24 hrs at 37 degC; format: ADME, tissue-based, Macaca mulatta; conditions: read-out: Stability; procedure, shortened: as §1
[27] = Metabolic stability in rhesus monkey whole blood at 1000 dpm/pmol after 48 hrs at 37 degC; format: ADME, tissue-based, Macaca mulatta; conditions: read-out: Stability; procedure, shortened: as §1
[28] = Clearance in rhesus monkey at 33.3 mg/kg, po administered as single dose; format: ADME, organism-based, Macaca mulatta; parameters: dose 33.3 mg/kg, route oral; conditions: in vivo; procedure, shortened: as §2
[29] = Stability in rhesus monkey urine at 33.3 mg/kg assessed as unchanged drug dose administered as single dose during 8 hrs; format: ADME, organism-based, Macaca mulatta; parameters: dose 33.3 mg/kg; conditions: read-out: Stability
Procedure, shortened: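 Catheterized rhesus monkeys given single 33.3 mg/kg oral or i.v. dose; urine collected in intervals over 0–8 h, kept on ice then frozen at −70°C; diluted 20-fold (oral) or 50-fold (i.v.), 3TC internal standard added, parent and deaminated uridine metabolite quantified by HPLC-UV 270 nm; percent of dose recovered.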

[30] = Apparent oral clearance in rhesus monkey at 33.3 mg/kg, po administered as single dose; format: ADME, organism-based, Macaca mulatta; parameters: dose 33.3 mg/kg, route oral; conditions: in vivo; procedure, shortened: as §2
[31] = Mean residence time in rhesus monkey at 33.3 mg/kg, iv administered as single dose; format: ADME, organism-based, Macaca mulatta; parameters: dose 33.3 mg/kg, route intravenous; conditions: in vivo; procedure, shortened: as §2
[32] = Mean residence time in rhesus monkey at 33.3 mg/kg, po administered as single dose; format: ADME, organism-based, Macaca mulatta; parameters: dose 33.3 mg/kg, route oral; conditions: in vivo; procedure, shortened: as §2
[33] = Volume of distribution at steady state in rhesus monkey at 33.3 mg/kg, iv administered as single dose; format: ADME, organism-based, Macaca mulatta; parameters: dose 33.3 mg/kg, route intravenous; conditions: in vivo, read-out: Vdss; procedure, shortened: as §2
[34] = Drug level in rhesus monkey cerebrospinal fluid at 33.3 mg/kg, iv administered as single dose after 1 hr; format: ADME, organism-based, Macaca mulatta; parameters: dose 33.3 mg/kg, route intravenous; conditions: read-out: Drug uptake
Procedure, shortened: (§4)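 Same three anesthetized rhesus monkeys given single 33.3 mg/kg oral (water, gastric intubation) or i.v. (saline, femoral vein) dose. CSF taken 1 h post-dose by cisternal or lumbar tap; 3TC internal standard added, analyzed by reverse-phase HPLC with UV detection at 270 nm against standards in water (0.1–25 μg/ml).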

[35] = Drug level in rhesus monkey cerebrospinal fluid at 33.3 mg/kg, po administered as single dose after 1 hr; format: ADME, organism-based, Macaca mulatta; parameters: dose 33.3 mg/kg, route oral; conditions: read-out: Drug uptake; procedure, shortened: as §4
[36] = Drug level in rhesus monkey cerebrospinal fluid assessed as 2'-deoxy-2'-fluoro-2'-C-methyluridine level at 33.3 mg/kg, iv administered as single dose after 1 hr; format: ADME, organism-based, Macaca mulatta; parameters: dose 33.3 mg/kg, route intravenous; conditions: in vivo, read-out: Drug uptake; procedure, shortened: as §4
Rhesus monkey [37] = test: Mean absorption time in rhesus monkey at 33.3 mg/kg, po administered as single dose; format: ADME, organism-based, Macaca mulatta; parameters: dose 33.3 mg/kg, route oral; conditions: in vivo; procedure, shortened: as §2
[38] = Oral bioavailability in rhesus monkey at 33.3 mg/kg, po administered as single dose; format: ADME, organism-based, Macaca mulatta; conditions: in vivo; procedure, shortened: as §2
[39] = Metabolic stability in human whole blood at 1000 dpm/pmol after 0.25 hrs at 37 degC; format: ADME, tissue-based; conditions: read-out: Stability; procedure, shortened: as §1
[40] = Clearance in rhesus monkey at 33.3 mg/kg, iv administered as single dose; conditions: in vivo

C[C@@]1(F)[C@H](O)[C@@H](CO)O[C@H]1n1ccc(=O)[nH]c1=O
Stability [1]: 4.9% | Stability [2]: 6.9%

C[C@@]1(F)[C@H](O)[C@@H](CO)O[C@H]1n1ccc(N)nc1=O
EC90 (Hepatitis C virus): 5.4 µM | Activity (HepG2): > 100 µM | half-life [3]: 5.64 h | half-life [4]: 4.54 h | Tmax [5]: 0.25 h | Cmax [6]: 154000 nM | AUC [7]: 235 µM·h | AUC [8]: 44.1 µM·h | Vc/F (Rhesus monkey [9]): 4.8 L/kg | Vd/F [10]: 21.9 L/kg | remaining at 0.5 h [11]: 100% | remaining at 1 h [12]: 100% | remaining at 2 h [13]: 100% | remaining at 4 h [14]: 100% | remaining at 8 h [15]: 100% | remaining at 10 h [16]: 99.1% | remaining at 24 h [17]: 95.1% | remaining at 48 h [18]: 83.7% | remaining at 0.25 h [19]: 100% | remaining at 0.5 h [20]: 100% | remaining at 1 h [21]: 100% | remaining at 2 h [22]: 100% | remaining at 4 h [23]: 100% | remaining at 8 h [24]: 100% | remaining at 10 h [25]: 97.2% | remaining at 24 h [26]: 93.1% | remaining at 48 h [27]: 80% | CL/F [28]: 48 mL/min/kg | dose excreted at 8 h [29]: 6% | CL/F [30]: 48 mL/min/kg | MRT [31]: 2.5 h | MRT [32]: 7.11 h | Vd [33]: 1.51 L/kg | concentration at 1 h [34]: 3670 nM | concentration at 1 h [35]: 280 nM | concentration [36]: 1380 nM | MAT (Rhesus monkey [37]): 4.61 h | bioavailability [38]: 24% | remaining at 0.25 h [39]: 100% | clearance [40]: 10 mL/min/kg
